High-throughput results from PubChem BioAssay.
Apaf1 inhib: inhibitors of human Apaf-1 apoptosome, primary screen, biochemical, DEVD-Rh110 fluorescence, uHTS | Apoptotic protease-activating factor 1 (Homo sapiens), O14727 | reconstituted apoptosome caspase-3 activity | inhibition, % at 20 µM | 330,000 compounds, 0.71% hits | AID 489030, 2010; active = inhibition of at least 40% at 20 µM;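 note: plate controls were DMSO wells for no effect and DEVD-CHO caspase inhibitor wells for full effect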
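Material: reconstituted apoptosome with Apaf-1, cytochrome c, caspase-9, procaspase-3, dATP. Technique: Rh110 fluorescence intensity. Buffer or medium: pH 7.5 Hepes buffer with CHAPS, BSA, DTT. Times: 30 min plus 50 min, RT.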
SENP8 block-1: human SENP8 protease inhibitors, primary screen, biochemical, fluorescence, Nedd8 protein substrate, uHTS; Sentrin-specific protease 8 (Homo sapiens), Q96LD8; recombinant SENP8; inhibition, % at 20 µM; 360,000 compounds, 0.64% hits; AID 602440, 2012; in the data active = inhibition mostly above about 40%, no sharp cut-off; inactive = mostly below about 27%
SENP7 block: SENP7 protease inhibitors, primary screen, biochemical, luminescence, uHTS | Sentrin-specific protease 7 (Homo sapiens), Q9BQF6 | recombinant SENP7, Z-RLRGG-aminoluciferin luminescence, 40 min | inhibition, % at 5 µM | 330,000 compounds, 1.5% hits | AID 434973, 2010;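 active = inhibition above about 50% at the single test dose, limit read from the data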;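 note: plate controls were DMSO with enzyme for no effect and no enzyme buffer wells for full effect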
Target sequence (Q9BQF6 706-1050 limits assumed): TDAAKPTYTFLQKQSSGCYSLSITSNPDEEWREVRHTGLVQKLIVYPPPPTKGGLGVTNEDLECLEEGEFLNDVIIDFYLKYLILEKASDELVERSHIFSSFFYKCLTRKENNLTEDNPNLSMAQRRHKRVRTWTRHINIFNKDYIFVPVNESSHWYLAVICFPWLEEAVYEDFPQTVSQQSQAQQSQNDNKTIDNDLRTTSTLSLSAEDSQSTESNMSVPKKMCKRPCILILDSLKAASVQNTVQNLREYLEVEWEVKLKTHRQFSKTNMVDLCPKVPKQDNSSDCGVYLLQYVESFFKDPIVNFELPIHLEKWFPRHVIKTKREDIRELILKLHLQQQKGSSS
SENP8 block-2: SENP8 protease inhibitors, primary screen, biochemical, luminescence; Sentrin-specific protease 8 (Homo sapiens), Q96LD8; purified SENP8, Z-RLRGG-aminoluciferin cleavage; inhibition, % at 10 µM; 330,000 compounds, 1.2% hits; in the data active = inhibition above about 50%
UBC13 polyUb: UBC13 polyubiquitin chain formation inhibitors, primary screen, biochemical, TR-FRET, uHTS; Ubiquitin-conjugating enzyme E2 N (Homo sapiens), P61088; inhibition, % at 20 µM; 330,000 compounds, 0.47% hits; in the data active = inhibition above about 45%, passing the limit was not always enough
Target sequence (P61088 whole entry, looked up): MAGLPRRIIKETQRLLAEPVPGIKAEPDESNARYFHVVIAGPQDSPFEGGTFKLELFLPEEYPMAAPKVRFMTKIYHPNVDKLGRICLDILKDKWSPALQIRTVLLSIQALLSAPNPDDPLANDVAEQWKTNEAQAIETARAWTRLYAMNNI
SENP6 inh: SENP6 protease inhibitors, primary screen, biochemical, luminescence, uHTS. 330,000 compounds, 1.8% hits. inhibition, % at 10 µM. Recombinant SENP6 catalytic domain, aminoluciferin luminescence. Sentrin-specific protease 6 (Homo sapiens), Q9GZR1;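 active = inhibition above about 50% at the single tested dose, limit read from the data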;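 note: plate controls were DMSO wells with enzyme for no effect and DMSO wells lacking enzyme for full effect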
Apaf-1 inh conf2: Apaf-1 inhibitors, single-dose retest, confirmation, biochemical, fluorescence, DEVD-Rh110, 20 µM; shares compounds with Apaf1 inhib; reconstituted apoptosome, caspase-3 DEVD-Rh110 fluorescence; inhibition, % at 20 µM; 1,800 compounds, 25% hits; AID 504614, 2011;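 active = mean inhibition of at least 40% at 20 µM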;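 note: plate controls were DMSO wells for no effect and DEVD-CHO caspase inhibitor control wells for full effect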
Rh110 quench: Rh110 fluorescence interference by putative Apaf-1 inhibitors, confirmation, artefact control for Apaf-1 inhibitor project, biochemical, 20 µM; shares compounds with Apaf1 inhib; quenched caspase reaction; activation (fluorescence interference), % at 20 µM; 1,800 tested, under 10 active; AID 504615, 2011;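 active = signal rise of 40% or more at 20 µM, treated as a fluorescence artifact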
Apaf1 inh interf: fluorescence interference of Apaf-1 inhibitor hits, dose response, artefact control for Apaf-1 inhibitor project; 460 tested, under 10 active; IC50, µM; shares compounds with Apaf1 inhib; fluorescence interference counterscreen, Apaf-1 assay format; call rule not given here
SENP8 conf: human SENP8 protease inhibitors, confirmation, biochemical, Nedd8 protein substrate, single concentration; shares compounds with SENP8 block-1; purified SENP8, Nedd8-AMC/pro-Nedd8 cleavage fluorescence, 30 min; inhibition, % at 25 µM; 1,400 compounds, 15% hits; in the data active = inhibition mostly above about 39%, no sharp cut-off; inactive = mostly below about 34%
* marks the source's active call; other numbers are inactive results. Compounds with a hit are over-represented: about 3% of the library has one in this group of screens.

Results for CCOc1ccc(CCNC(=O)C2CCCN(S(=O)(=O)N3CCCCC3)C2)cc1OCC (centres undefined) ?
SENP8 block-1: 0

Results for CCOC(=O)c1[nH]c(=O)c2ccccc2c1O ?
Apaf1 inhib: 75*; SENP8 block-1: -320; SENP7 block: 18; SENP8 block-2: 10; UBC13 polyUb: 8; SENP6 inh: 42; Apaf-1 inh conf2: 26; Rh110 quench: 4

What do the screens show for `Clc1ccc(CSc2ccc(-c3ccco3)nn2)cc1`?
Apaf1 inhib: 8; SENP8 block-1: 9; SENP7 block: -8; SENP8 block-2: -3; UBC13 polyUb: -15; SENP6 inh: 2

Results for O=C(c1[nH]c(C(F)(F)F)nc1-c1ccccc1)N1CCN(c2c(Cl)cncc2Cl)CC1 ?
SENP8 block-1: 30

How did CCCC(=O)OCCNc1cc(SCc2ccco2)c2nonc2c1[N+](=O)[O-] do in these assays?
Apaf1 inhib: 57*; SENP8 block-1: 62*; SENP7 block: 18; SENP8 block-2: 26; UBC13 polyUb: -38; SENP6 inh: 32; Apaf-1 inh conf2: -1; Rh110 quench: 0; SENP8 conf: 6

What do the screens show for `O=C(C[C@@H]1C[C@H]2c3cc(NC(=O)C4CCC4)ccc3O[C@H]2[C@@H](CO)O1)NCc1ccc(-c2ccccc2)cc1`?
SENP8 block-1: 0

Results for CC(=O)c1ccc2c(c1)N(CCCN1CCC(CCO)CC1)c1ccccc1S2 ?
Apaf1 inhib: 14; SENP8 block-1: 13; SENP7 block: 5; SENP8 block-2: -4; UBC13 polyUb: 15; SENP6 inh: -3

What do the screens show for `CC1=NN(c2ccc(C)cc2C)C(=O)C1C(c1ccccc1O)C1C(=O)N(c2ccc(C)cc2C)N=C1C` (centres undefined)?
Apaf1 inhib: 97*; SENP8 block-1: 58*; SENP7 block: 27; SENP8 block-2: 15; UBC13 polyUb: -18; SENP6 inh: 44; Apaf-1 inh conf2: 23; Rh110 quench: -2; SENP8 conf: 57*

How did Cc1[nH][nH]c(=O)c1C(c1ccc(-c2cccc(Cl)c2)o1)c1c(C)[nH][nH]c1=O do in these assays?
Apaf1 inhib: 87*; SENP8 block-1: 79*; SENP7 block: 10; SENP8 block-2: 20; UBC13 polyUb: -15; SENP6 inh: 43; Apaf-1 inh conf2: 41*; Rh110 quench: -2; Apaf1 inh interf: >100; SENP8 conf: 85*

What do the screens show for `CCN(CC(=O)NCc1cccs1)C(=O)CCCOc1ccccc1`?
Apaf1 inhib: 19; SENP8 block-1: -6; SENP7 block: 8; SENP8 block-2: 1; UBC13 polyUb: 7; SENP6 inh: -4

What do the screens show for `Cc1oc(C(C)(C)C)cc1C(=O)Nc1ccc(C(=O)O)cc1`?
Apaf1 inhib: -1; SENP8 block-1: 28; SENP7 block: 10; SENP8 block-2: 3; UBC13 polyUb: 0; SENP6 inh: 9

Results for C=CC[C@@H](Cc1ccc(F)cc1)C(=O)OC[C@@H]1CCCN1C(=O)[C@@H](CC=C)CC(=O)N[C@@H](CO)Cc1ccccc1 ?
Apaf1 inhib: 40*; SENP8 block-1: 16; SENP7 block: -2; SENP8 block-2: -15; UBC13 polyUb: 3; SENP6 inh: -5; Apaf-1 inh conf2: 18; Rh110 quench: 11

What do the screens show for `COc1ccc(Br)cc1C1CC(=O)N2CN(C)CSC2=C1C#N` (centres undefined)?
Apaf1 inhib: 42*; SENP8 block-1: 65*; SENP7 block: 16; SENP8 block-2: 1; UBC13 polyUb: -22; SENP6 inh: -2; Apaf-1 inh conf2: 29; Rh110 quench: 18; SENP8 conf: 1

Results for COc1ccc(Br)cc1C1CC(=O)N2CN(Cc3ccccc3)CSC2=C1C#N (centres undefined) ?
Apaf1 inhib: 78*; SENP8 block-1: 68*; SENP7 block: 19; SENP8 block-2: 31; UBC13 polyUb: -5; SENP6 inh: 16; Apaf-1 inh conf2: 20; Rh110 quench: 0; SENP8 conf: 1

What do the screens show for `CCCCNc1c(-c2ccc(OC)c(SC(C)CC)c2)nc2cc(C)ccn12` (centres undefined)?
Apaf1 inhib: 49*; SENP8 block-1: inactive; SENP7 block: 0; SENP8 block-2: -1; UBC13 polyUb: 37; SENP6 inh: 22; Apaf-1 inh conf2: 18; Rh110 quench: 9

Results for COc1cccc2cc(-c3n[nH]c(=S)n3C)oc12 ?
Apaf1 inhib: 10; SENP8 block-1: -432; SENP7 block: -5; SENP8 block-2: 5; UBC13 polyUb: 5; SENP6 inh: -16

How did Oc1ccc(N=Cc2ccc(-c3cccs3)s2)cc1 do in these assays?
Apaf1 inhib: 96*; SENP8 block-1: -254; SENP7 block: 43; SENP8 block-2: 36; UBC13 polyUb: 2; SENP6 inh: 40; Apaf-1 inh conf2: 26; Rh110 quench: 5

Results for CC(C)OP(=O)(OC(C)C)C(Nc1ccccn1)c1ccc(F)cc1 (centres undefined) ?
Apaf1 inhib: 55*; SENP8 block-1: 16; SENP7 block: -4; SENP8 block-2: -6; UBC13 polyUb: -7; SENP6 inh: -7; Apaf-1 inh conf2: 12; Rh110 quench: 1

What do the screens show for `CC1=NN(c2ccccc2)C(=O)/C1=C/c1ccc(Cl)cc1`?
Apaf1 inhib: 96*; SENP8 block-1: 41*; SENP7 block: 50; SENP8 block-2: 27; UBC13 polyUb: -44; SENP6 inh: 41; Apaf-1 inh conf2: 16; Rh110 quench: -2

How did CN1CCN(c2ccc3c(c2)OC[C@@H](Cc2ccccc2)NS3(=O)=O)CC1 do in these assays?
SENP8 block-1: 19
